The list is not random: actives were taken first. Their share in the collection is about 2.3%.
EWS-Fli inh: EWS/Fli transcriptional activity inhibition | A673 NR0B1-luciferase reporter, viability-normalised | AID 651661 | 350,000 compounds, 0.67% hits | inhibition, % at 12.6 µM;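 active = mean inhibition of at least 50% after viability correction, with every replicate also passing that limit; inconclusive = mean reaches 50% but only one of two replicates passes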;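 note: firefly luciferase signal divided by Alamar Blue viability fluorescence both relative to DMSO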
LGR2 antag: inhibitors of bursicon-induced Drosophila LGR2 receptor cAMP signaling; HEK293 LGR2, CRE-luciferase, bursicon-stimulated, 4 h; inhibition, % at 9.99 µM; 380,000 compounds, 0.35% hits; AID 720647;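 active = drop in luminescence signal, shown as inhibition above about 50% in the replicate tests, limit read from the data, passing the limit was not always enough; inconclusive = probably only some replicates passing the limit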;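 note: agonist challenge used bursicon conditioned medium at about half maximal strength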
TWEAK-Fn14 inh: blocks TWEAK-Fn14 interaction in a reporter cell assay; TWEAK-stimulated Fn14 reporter cells, luciferase luminescence, 8 h; inhibition, % at 10 µM; 360,000 compounds, 2% hits; AID 1159606; in the data active = inhibition above about 50%
FN deposit inh: fibronectin deposition inhibition. AH1F fibroblasts, Alexa488-fibronectin deposition fluorescence, overnight. inhibition, % at 12.6 µM. 350,000 compounds, 0.086% hits. AID 743247;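 active = mean inhibition across replicates of 30% or more, regardless of how many single replicates reach that level; inconclusive = mean under 30% yet at least half of replicates reach 30%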;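 note: positive control wells lacked labelled fibronectin entirely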
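test system = AH1F fibroblasts assembling fluorescent fibronectin matrix | quantity = 10000 AH1F cells per well | buffer or medium = DMEM plus 2% serum, read in PBS | doses = single dose, pinned | incubation = 1 h cell attachment, overnight exposure to compound and label | detection = fluorescence at 485 nm excitation, 525 nm emission | read-out basis = inhibition from reduced deposited-fibronectin fluorescence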
Xi reactivation: X-chromosome reactivation activator. 360,000 compounds, 0.055% hits. XiGFP mouse fibroblasts, % GFP-positive cells imaging, 3 d; cells co-treated with 5-aza-dC sensitizer; scaled so ellipticine positive control = 100%. activation, % at 7.58 µM;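 active = mean normalized replicate activation at least 10% and every replicate at or above 10%; inconclusive = only one of the two criteria met; inactive = mean below 10% and not all replicates reach 10%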;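 note: 0% = median of on-plate neutral control wells and 100% = ellipticine 6 µM median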
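System: 68-5-11 XiGFP fibroblast line | Buffer or medium: DMEM containing 5-aza-dC | Compound: Single point | Times: Compounds 3 days, fix/stain 15 min at room temperature | Benchmarks: Positive control ellipticine, 6 µM final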
TROY signal inh: inhibitors of TROY-dependent NF-kB signaling; inhibition, % at 10 µM; Q293 LMP1-TROYcd NF-kB luciferase reporter, 4 h; 360,000 compounds, 0.98% hits;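 active = compounds whose plate-normalised and pattern-corrected inhibition of the luciferase reporter signal at the single screening dose is 50% or more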
Starred values were filed as active, the others as inactive; ? = inconclusive; . = no result shown.

SMILES	EWS-Fli inh	LGR2 antag	TWEAK-Fn14 inh	FN deposit inh	Xi reactivation	TROY signal inh
COC(=O)C1=C(C)NC(=O)NC1c1ccc(OC)c(OC)c1 (stereo unspecified)	-2	8	-5	-10	0	15
CC1=CC(=O)C(C(C)C)=C/C1=N/OS(=O)(=O)c1ccccc1	42	.	89*	33*	0	47
Oc1cccc2ccc(/C=C/c3ccccc3Br)nc12	-71	-95	56*	7	1	55*
CN(C)c1ccc(/C=C(\Cl)c2nc3ccccc3s2)cc1	.	.	92*	.	.	73*
COc1ccc(NC(=O)c2ccc(-c3ccccc3)cc2)cc1NS(=O)(=O)c1ccc(F)cc1	.	-7	62*	2	0	31
Nc1c(-c2ccc(Cl)cc2)cnc2c(-c3ccc(F)cc3)cnn12	-125	-121	-16	5	0	37
Cn1cnnc1Sc1ccc(/C=C/C(=O)c2ccc(O)cc2)cc1[N+](=O)[O-]	69*	66*	90*	7	0	27
Cc1ccc(NC(=O)c2ccc3c(=O)n4c(nc3c2)CCCCC4)nc1	-53	-33	-9	-6	0	-63
OC[C@@H]1[C@H](c2ccc(C#CC3CCCC3)cc2)[C@H]2CN(CCC(F)(F)F)CCCCN12	60*	0	.	.	0	.
COc1ccc(-c2cn(CC[C@H]3CC[C@H](NC(=O)Nc4ccc(F)cc4)[C@@H](CO)O3)nn2)cc1	-9	-8	.	-3	0	.
COc1ccc(Nc2nccc(-c3cccc(N)c3)n2)cc1	-59	26	76*	-5	0	28
c1ccc(C[n+]2cccc(-c3ccccc3)c2)cc1	2	-11	91*	-7	0	90*
Nc1c(C(O)(C(F)(F)F)C(F)(F)F)cc(C(O)(C(F)(F)F)C(F)(F)F)c2ccccc12	.	.	44	.	.	52*
N#Cc1ccsc1NC(=O)c1cnccn1	.	.	-20	-2	.	-2
Cc1cccc(C)c1Nc1nnc(SCC(=O)c2ccc(Br)s2)s1	75*	11	4	.	0	-7
Cc1ccc(CSc2nnc(-c3ccc4c(c3)OCO4)o2)cc1	.	-22	-33	.	.	-35
COc1cccc2sc3cc(C#Cc4ccccn4)ccc3c(=O)c12	-95	-73	-21	6	0	-68
CO[C@@H]1CN(C)C(=O)c2cc(NC(=O)Nc3ccc(Cl)cc3)ccc2OC[C@@H](C)N(C(=O)Nc2c(C)noc2C)C[C@@H]1C	-13	3	.	8	0	.
CC(C)C(=O)NC(c1cccc([N+](=O)[O-])c1)c1c(O)ccc2ccccc12 (stereo unspecified)	-24	-18	-7	-3	0	51*
COc1ccc(OC)c2sc(N(CCCN(C)C)C(=O)CCS(=O)(=O)c3ccccc3)nc12	43	25	53*	.	0	24
C(=N\Nc1nc2ccccc2[nH]1)/c1ccncc1	-77	-27	44	-6	0	59*
COc1ccc(-c2nc(-c3ccc(NC(=O)c4ccncc4)cc3)no2)cc1OC	.	.	94*	.	.	67*
C=CCOC(=O)C1=C(C)N(C)C(=O)NC1c1cc2c(cc1Br)OCO2 (stereo unspecified)	.	.	90*	.	.	82*
Cc1onc(-c2ccccc2Cl)c1C(=O)Nc1ccc(-c2nnc3n2CCCCC3)cc1	.	.	99*	-3	.	-2
C[C@@H]1CN([C@H](C)CO)C(=O)c2cc(/C=C/c3ccccc3)cnc2O[C@H]1CN(C)S(=O)(=O)c1cccs1	15	0	.	.	0	.
SMILES	EWS-Fli inh	LGR2 antag	TWEAK-Fn14 inh	FN deposit inh	Xi reactivation	TROY signal inh
C[C@H](CO)N1C[C@H](C)[C@@H](CN(C)Cc2ccc(Oc3ccccc3)cc2)Oc2ccc(NC(=O)Nc3ccccc3)cc2CC1=O	25	1	.	.	0	.
C[C@H]1CN([C@@H](C)CO)C(=O)CCCn2cc(nn2)CO[C@H]1CN(C)Cc1cccc(C(F)(F)F)c1	-1	-3	.	-5	0	.
O=C(Nc1ccon1)c1ccc(N2CCCCC2)c([N+](=O)[O-])c1	-121	-133	-11	5	0	-54
CNC(=S)Nc1ccc([N+](=O)[O-])c(C)c1	-5	-1	68*	-1	0	-26
CN1N=C(C(C)(C)C)CSC1=Nc1ccc(F)cc1	-20	-17	66*	-4	0	-10
C[C@H](CO)N1C[C@H](C)[C@@H](CN(C)C(=O)c2ccccc2)OCCCC[C@H](C)Oc2ccc(NS(C)(=O)=O)cc2C1=O	4	13	.	.	-1	.
CNC[C@H]1Oc2ncccc2C(=O)N(C)C[C@H]1C	.	.	.	.	0	.
O=C1c2ccccc2NC(c2ccc3c(c2)OCCO3)N1c1ccc2c(c1)OCCO2 (stereo unspecified)	.	.	59*	.	.	59*
O=C(COC(=O)c1ccccc1-n1cnnn1)c1ccc(Br)cc1	14	8	72*	-1	0	62*
Cc1c(Nc2ccc3nonc3c2[N+](=O)[O-])c(=O)n(-c2ccccc2)n1C	-10	-2	1	3	0	6
Cc1n[nH]c2ccccc2c1=O	-3	7	-21	3	0	5
Cc1ccc(NC2=Nc3ccccc3CC2)cc1	.	.	72*	.	.	61*
O=C(NNS(=O)(=O)c1ccc(F)cc1)c1ccc(O)cc1	13	-8	62*	-2	0	6
CCC(=O)N(C)C[C@@H]1Oc2cc(C#CCN(C)C)ccc2S(=O)(=O)N([C@@H](C)CO)C[C@H]1C	5	1	.	-1	-1	.
O=C(Nc1ccc(F)cc1F)c1ccc2c(c1)OCCO2	-25	-9	4	-4	0	-4
C[C@@H]1CN([C@H](C)CO)C(=O)Cc2cc(NC(=O)C3CC3)ccc2O[C@H]1CN(C)S(=O)(=O)c1ccc(F)cc1	-7	-9	.	.	0	.
O=[N+]([O-])c1ccc(NC(=S)N2CCN(c3ccccc3)CC2)cc1	.	4	56*	19	0	8
CC1CCCCN1S(=O)(=O)c1ccc(C(=O)Nc2ccccc2-c2nc3ccccc3[nH]2)cc1 (stereo unspecified)	9	10	53*	4	0	26
Cc1ccc2c(COC(=O)C3=COCCO3)cc(=O)oc2c1	.	.	81*	-7	.	30
